Results on 8 compounds are retold here after ChEMBL document CHEMBL1126625, “7-Azetidinylquinolones as antibacterial agents. Synthesis and structure-activity relationships” (J Med Chem, 1993).

For one data set, the system named is Proteus vulgaris. Description: Minimum inhibitory concentration (MIC) preventing growth of Proteus vulgaris. Type of data set: functional.
Data set [1] relates to Staphylococcus aureus. Description: Minimum inhibitory concentration (MIC) preventing growth of […]. Format: functional.
Data set [2] has as its system Escherichia coli. The data set is described as follows: Minimum inhibitory concentration (MIC)preventing growth of Escherichia coli. Format: functional.
Another data set relates to Mus musculus. Description: Blood level after oral administration in mice (50 mg/kg) was determined (area under the concentration-time curve recorded at 0.5, 1, 2, and 4 hour after dosing). Type of data set: ADME, organism-based. On the set-up: dose 50 mg/kg, time < 4 hr, route oral. To be noted: in vivo. The gist of the method:
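Single oral dose of 50 mg/kg to mice. Blood taken from groups of six mice at 0.5, 1, 2 and 4 h after dosing. Serum levels measured by disk agar diffusion bioassay with Bacillus subtilis ATCC 6633 on Seed Agar, plates incubated 18 h at 37 °C, giving total activity in serum. AUC 0-4 h expressed as μg/mL […].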

In the next data set the test system is Enterobacter cloacae. The data set is described as follows: Minimum inhibitory concentration (MIC)preventing growth of Enterobacter cloacae. Format: functional.
A further data set has as its system Enterococcus faecalis. Description: Minimum inhibitory concentration (MIC) preventing growth of Streptococcus faecalis ATCC 10541. Type of data set: functional.
In a further data set the test system is Klebsiella pneumoniae. Description: Minimum inhibitory concentration (MIC)preventing growth of Klebsiella pneumoniae. Format: functional.
The subject of another data set is Morganella morganii. The data set is described as follows: Minimum inhibitory concentration (MIC) preventing growth of Morganella morganii. Type of data set: functional.
The test system of data set [3] is Staphylococcus epidermidis. Description: Minimum inhibitory concentration (MIC) preventing growth of Staphylococcus epidermidis. Type of data set: functional.
Data set [4] relates to Pseudomonas aeruginosa. Description: Minimum inhibitory concentration (MIC)preventing growth of Pseudomonas aeruginosa. Type of data set: functional.
A further data set has as its system Bacillus cereus. Description: Minimum inhibitory concentration (MIC) preventing growth of Bacillus cereus. Type of data set: functional.
The subject of the next data set is Bacillus subtilis. The data set is described as follows: Minimum inhibitory concentration (MIC) preventing growth of Bacillus subtilis. Format: functional.
For data set [5], the system named is Escherichia coli. Description: Efficacy on systemic infections after oral administration in mice was determined against Escherichia coli HM-42. Format: functional. In short, it runs like this: (§1)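 Mouse protection test using 4 groups of 10 mice. Mice were infected intraperitoneally with a bacterial suspension slightly above LD100. A single oral dose was given immediately after infection, with four doses, one per group, chosen from in vitro activity. Survival was scored after one week, and ED50 (total mg/kg protecting 50% of mice) was interpolated from group survival rates.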

For data set [6], the system named is Pseudomonas aeruginosa. Description: Efficacy on systemic infections after oral administration in mice was determined against Pseudomonas aeruginosa HS-116. Format: functional. In short, it runs like this: as §1
In data set [7] the test system is Staphylococcus aureus. Description: Efficacy on systemic infections after oral administration in mice was determined against […] HS-93. Type of data set: functional. In short, it runs like this: as §1

≈ marks a conversion by molar mass, not a printed value.

Broadly, the MIC is the lowest concentration that inhibits growth of the organism. Low values mean a more susceptible organism, high ones a less susceptible organism. Broadly, the AUC is concentration integrated over time. For orientation: ED50 means the midpoint of the dose-response relation.

Take `NCC1CN(c2cc3c(cc2F)c(=O)c(C(=O)O)cn3C2CC2)C1`: the MIC with Proteus vulgaris turned out to be 1 µg/mL (≈ 3.02 µM); with Staphylococcus aureus [1] it was 0.5 µg/mL (≈ 1.51 µM); in the data set on Escherichia coli [2], 0.12 µg/mL (≈ 0.362 µM); against Enterobacter cloacae it was 0.25 µg/mL (≈ 0.754 µM); in the data set with Enterococcus faecalis it was 0.5 µg/mL (≈ 1.51 µM); with Klebsiella pneumoniae, 0.12 µg/mL (≈ 0.362 µM). For the same compound, the MIC came to 0.12 µg/mL (≈ 0.362 µM) in the data set with Morganella morganii; 0.25 µg/mL (≈ 0.754 µM) in [3]; 1 µg/mL (≈ 3.02 µM) against Pseudomonas aeruginosa [4]; 0.25 µg/mL (≈ 0.754 µM) with Bacillus cereus; 0.12 µg/mL (≈ 0.362 µM) in the data set with Bacillus subtilis. The compound further yielded an AUC in the data set with Mus musculus of 0 ng·h/mL.
As to `CC1(N)CN(c2c(F)cc3c(=O)c(C(=O)O)cn(-c4ccc(F)cc4)c3c2Cl)C1`, the MIC was 0.12 µg/mL (≈ 0.286 µM) against Proteus vulgaris; 0.06 µg/mL (≈ 0.143 µM) against Staphylococcus aureus [1]; 0.03 µg/mL (≈ 0.0715 µM) in the data set with Escherichia coli [2]; 0.06 µg/mL (≈ 0.143 µM) in the data set with Enterobacter cloacae; 0.25 µg/mL (≈ 0.596 µM) in the data set on Enterococcus faecalis; 0.03 µg/mL (≈ 0.0715 µM) in the data set on Klebsiella pneumoniae. For the same compound, the MIC against Morganella morganii was determined as 0.12 µg/mL (≈ 0.286 µM); in data set [3] it was 0.06 µg/mL (≈ 0.143 µM); in the data set with Pseudomonas aeruginosa [4], 0.5 µg/mL (≈ 1.19 µM); against Bacillus cereus, 0.06 µg/mL (≈ 0.143 µM); against Bacillus subtilis, 0.015 µg/mL (≈ 0.0357 µM). The ED50 in the data set with Escherichia coli [5] was determined as 0.4 mg/kg; in the data set with Pseudomonas aeruginosa [6], 54.9 mg/kg; with Staphylococcus aureus [7], 1.1 mg/kg.
For `CN(C)C1(C)CN(c2c(F)cc3c(=O)c(C(=O)O)cn(C4CC4)c3c2F)C1`, the MIC against Proteus vulgaris came out at 0.5 µg/mL (≈ 1.32 µM); in the data set on Staphylococcus aureus [1], 0.25 µg/mL (≈ 0.662 µM); against Escherichia coli [2], 0.12 µg/mL (≈ 0.318 µM); in the data set on Enterobacter cloacae it was 0.12 µg/mL (≈ 0.318 µM); against Enterococcus faecalis it was 1 µg/mL (≈ 2.65 µM); with Klebsiella pneumoniae, 0.25 µg/mL (≈ 0.662 µM). In addition, the MIC in the data set with Morganella morganii came to 0.25 µg/mL (≈ 0.662 µM); in [3], 0.25 µg/mL (≈ 0.662 µM); in the data set with Pseudomonas aeruginosa [4] it was 2 µg/mL (≈ 5.3 µM); against Bacillus cereus it was 0.25 µg/mL (≈ 0.662 µM); against Bacillus subtilis, 0.06 µg/mL (≈ 0.159 µM). In addition, the figures for the 50% effective dose (ED50) in the data set on Escherichia coli [5], in the data set with Pseudomonas aeruginosa [6] and with Staphylococcus aureus [7] were 1.4 mg/kg, 70.2 mg/kg and 7.4 mg/kg, respectively.
With `CCn1cc(C(=O)O)c(=O)c2cc(F)c(N3CC(C)(N)C3)c(F)c21`, the MIC in the data set with Proteus vulgaris was 1 µg/mL (≈ 2.96 µM); in the data set on Staphylococcus aureus [1], 0.5 µg/mL (≈ 1.48 µM); in the data set with Escherichia coli [2], 0.12 µg/mL (≈ 0.356 µM); with Enterobacter cloacae it was 0.12 µg/mL (≈ 0.356 µM); against Enterococcus faecalis it was 2 µg/mL (≈ 5.93 µM); in the data set with Klebsiella pneumoniae it was 0.015 µg/mL (≈ 0.0445 µM). The MIC came to 0.12 µg/mL (≈ 0.356 µM) in the data set with Morganella morganii; 0.5 µg/mL (≈ 1.48 µM) in data set [3]; 2 µg/mL (≈ 5.93 µM) against Pseudomonas aeruginosa [4]; 0.5 µg/mL (≈ 1.48 µM) against Bacillus cereus; 0.12 µg/mL (≈ 0.356 µM) against Bacillus subtilis. The ED50 is 4.1 mg/kg in the data set on Escherichia coli [5], 57.3 mg/kg in the data set with Pseudomonas aeruginosa [6] and 8.2 mg/kg in the data set on Staphylococcus aureus [7].
Consider `CN(C)C1(C)CN(c2cc3c(cc2F)c(=O)c(C(=O)O)cn3C2CC2)C1`, for which the MIC was determined as 0.5 µg/mL (≈ 1.39 µM) against Proteus vulgaris; 0.25 µg/mL (≈ 0.696 µM) with Staphylococcus aureus [1]; 0.25 µg/mL (≈ 0.696 µM) in the data set on Escherichia coli [2]; 0.25 µg/mL (≈ 0.696 µM) against Enterobacter cloacae; 2 µg/mL (≈ 5.56 µM) in the data set with Enterococcus faecalis; 0.25 µg/mL (≈ 0.696 µM) in the data set on Klebsiella pneumoniae. Moreover, the MIC against Morganella morganii came to 0.25 µg/mL (≈ 0.696 µM); in data set [3], 0.25 µg/mL (≈ 0.696 µM); with Pseudomonas aeruginosa [4] it was 4 µg/mL (≈ 11.1 µM); in the data set on Bacillus cereus it was 0.25 µg/mL (≈ 0.696 µM); in the data set on Bacillus subtilis, 0.06 µg/mL (≈ 0.167 µM). Besides, the ED50 in the data set with Escherichia coli [5] came out at 2.7 mg/kg; in the data set on Pseudomonas aeruginosa [6], 296 mg/kg; in the data set with Staphylococcus aureus [7], 16.1 mg/kg.
As for `CCNC1CN(c2cc3c(cc2F)c(=O)c(C(=O)O)cn3C2CC2)C1`, the MIC is 0.25 µg/mL (≈ 0.724 µM) in the data set with Proteus vulgaris; 0.25 µg/mL (≈ 0.724 µM) in the data set on Staphylococcus aureus [1]; 0.06 µg/mL (≈ 0.174 µM) against Escherichia coli [2]; 0.06 µg/mL (≈ 0.174 µM) with Enterobacter cloacae; 2 µg/mL (≈ 5.79 µM) against Enterococcus faecalis; 0.06 µg/mL (≈ 0.174 µM) in the data set on Klebsiella pneumoniae. The MIC with Morganella morganii amounted to 0.5 µg/mL (≈ 1.45 µM); in data set [3], 0.25 µg/mL (≈ 0.724 µM); against Pseudomonas aeruginosa [4], 2 µg/mL (≈ 5.79 µM); against Bacillus cereus it was 0.25 µg/mL (≈ 0.724 µM); in the data set with Bacillus subtilis, 0.06 µg/mL (≈ 0.174 µM). This compound also came in with an AUC in the data set with Mus musculus of 18100 ng·h/mL.
`O=C(O)c1cn(C2CC2)c2c(F)c(N3CC(O)C3)c(F)cc2c1=O`: the MIC stood at 0.06 µg/mL (≈ 0.178 µM) in the data set with Proteus vulgaris; 0.06 µg/mL (≈ 0.178 µM) with Staphylococcus aureus [1]; 0.06 µg/mL (≈ 0.178 µM) with Escherichia coli [2]; 0.06 µg/mL (≈ 0.178 µM) in the data set with Enterobacter cloacae; 0.5 µg/mL (≈ 1.49 µM) with Enterococcus faecalis; 0.007 µg/mL (≈ 0.0208 µM) with Klebsiella pneumoniae. For the same compound, the MIC is 0.06 µg/mL (≈ 0.178 µM) against Morganella morganii; 0.12 µg/mL (≈ 0.357 µM) in data set [3]; 2 µg/mL (≈ 5.95 µM) with Pseudomonas aeruginosa [4]; 0.03 µg/mL (≈ 0.0892 µM) in the data set with Bacillus cereus; 0.007 µg/mL (≈ 0.0208 µM) against Bacillus subtilis. For the same compound, the ED50 in the data set with Escherichia coli [5] worked out at 11.3 mg/kg; in the data set with Pseudomonas aeruginosa [6] it was 61.3 mg/kg; with Staphylococcus aureus [7], 29.7 mg/kg.
As to `CC1(N)CN(c2c(F)cc3c(=O)c(C(=O)O)cn(-c4ccc(F)cc4)c3c2F)C1`, the MIC was 1 µg/mL (≈ 2.48 µM) against Proteus vulgaris; 0.12 µg/mL (≈ 0.298 µM) with Staphylococcus aureus [1]; 0.25 µg/mL (≈ 0.62 µM) in the data set with Escherichia coli [2]; 0.25 µg/mL (≈ 0.62 µM) against Enterobacter cloacae; 2 µg/mL (≈ 4.96 µM) in the data set with Enterococcus faecalis; 0.015 µg/mL (≈ 0.0372 µM) against Klebsiella pneumoniae. The MIC is 0.25 µg/mL (≈ 0.62 µM) in the data set with Morganella morganii; 0.12 µg/mL (≈ 0.298 µM) in data set [3]; 2 µg/mL (≈ 4.96 µM) in the data set on Pseudomonas aeruginosa [4]; 0.12 µg/mL (≈ 0.298 µM) with Bacillus cereus; 0.12 µg/mL (≈ 0.298 µM) in the data set on Bacillus subtilis. The values for the ED50 in the data set with Escherichia coli [5], in the data set on Pseudomonas aeruginosa [6] and in the data set on Staphylococcus aureus [7] were 3.2 mg/kg, 159 mg/kg and 10.9 mg/kg, respectively.
